The values below come from PubChem BioAssay.

Calls of active or inactive are those of the source.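 How the source made its calls, unless noted: active means potentiation averaged over duplicate wells exceeding buffer-only control mean by more than 3 SD; inactive means the rest.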

Assay [1] in a line: thallium flux activation in parental CHO cells, counter-screen for KCNQ1 potentiator project (AID 493006;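 active means duplicate-averaged activation above buffer control mean plus 5 SD of those controls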;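 on activation: fluorescence ratio of max minus min over baseline after K+ and Tl+ depolarization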). The following applies: parental CHO-K1 cells, FluxOR thallium flux, at 10 µM; active compounds read high. The essentials: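 Material: parental CHO-K1 cells, FluxOR dye-loaded; Also added: Potassium/thallium depolarization pulse; Schedule: overnight 37 °C plating, 90 min dye, 20 min dark compound; Signal: kinetic FluxOR fluorescence, 10 s baseline, 110 s after stimulus.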

In assay [2] the target is Potassium voltage-gated channel subfamily KQT member 1 (Homo sapiens) (UniProt P51787). In words: KCNQ1 potassium channel potentiators, confirmation, FluxOR thallium flux, CHO cells, duplicates (AID 493007).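 On outcome: cells depolarized by a potassium plus thallium sulfate stimulus after compound.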 To be noted: KCNQ1 cell line, FluxOR thallium flux fluorescence, at 10 µM; active compounds read high, % of reference activator effect, buffer zero. The essentials:
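System: KCNQ1-expressing CHO cell line; technique: kinetic thallium influx fluorescence with FluxOR dye, 10 s baseline, 110 s post-stimulus; timing: dye 90 min then compound 20 min, both at room temperature; controls: buffer-only wells as 0% and R-L3 activator as 100%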

The target of assay [3] is Potassium voltage-gated channel subfamily KQT member 2 (Rattus norvegicus) (UniProt O88943). As to the kind of experiment: rat KCNQ2 channel potentiation, selectivity assay for KCNQ1 potentiator project, KCNQ2-CHO-K1 cells (AID 493009;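 active means mean duplicate potentiation above the buffer control mean plus 5 SD of buffer wells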;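 further: assay conditions were tuned for KCNQ1 rather than KCNQ2 modulators; signal is max minus min fluorescence divided by baseline after thallium stimulus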). The following applies: FluxOR thallium flux fluorescence, at 10 µM; active compounds read high, scaled: buffer 0, activator control 100.
The target in assay [4] is Potassium voltage-gated channel subfamily KQT member 1 (Homo sapiens) (UniProt P51787). As to the kind of experiment: KCNQ1 channel current potentiators, confirmation, orthogonal assay for KCNQ1 potentiator project, IonWorks patch clamp, KCNQ1-CHO cells (AID 493184;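 active means current rise at least 3 SD above the untreated control mean in each of two repeat wells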). To be noted: automated patch clamp current, at 10 µM; active compounds read high. The method in brief: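 Test system: KCNQ1-expressing CHO cells. Medium: pH 7.4 external bath. Probe or stimulus: voltage step from -90 mV holding to +40 mV, 2,000 ms. Compound: 10 µM final, single point. Detection: automated perforated-patch electrophysiology. Read-out: percent current increase versus pre-compound level. Repeats: two replicates.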

In assay [5] the target is Potassium voltage-gated channel subfamily E member 1 (Homo sapiens) + Potassium voltage-gated channel subfamily KQT member 1 (Homo sapiens) (UniProt P15382+P51787). As to the kind of experiment: KCNQ1/KCNE1 complex potentiators, confirmation, selectivity assay for KCNQ1 potentiator project, thallium flux, CHO-K1 KCNQ1/E1 cells (AID 493186;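 active means mean duplicate activation above the buffer control mean plus 5 SD of those controls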). To be noted: FluxOR thallium flux, at 10 µM; active compounds read high. The essentials: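 Material: CHO-K1 cells with KCNQ1/E1 / Timing: dye 90 min, compound 20 min, room temperature / Technique: kinetic thallium-sensitive FluxOR dye fluorescence / Read-out: percent activation scaled between buffer and R-L3 ratio signals / Replicates: tested in duplicate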
Potassium voltage-gated channel subfamily E member 1 (Homo sapiens) + Potassium voltage-gated channel subfamily KQT member 1 (Homo sapiens), sequence (P51787 whole entry, looked up): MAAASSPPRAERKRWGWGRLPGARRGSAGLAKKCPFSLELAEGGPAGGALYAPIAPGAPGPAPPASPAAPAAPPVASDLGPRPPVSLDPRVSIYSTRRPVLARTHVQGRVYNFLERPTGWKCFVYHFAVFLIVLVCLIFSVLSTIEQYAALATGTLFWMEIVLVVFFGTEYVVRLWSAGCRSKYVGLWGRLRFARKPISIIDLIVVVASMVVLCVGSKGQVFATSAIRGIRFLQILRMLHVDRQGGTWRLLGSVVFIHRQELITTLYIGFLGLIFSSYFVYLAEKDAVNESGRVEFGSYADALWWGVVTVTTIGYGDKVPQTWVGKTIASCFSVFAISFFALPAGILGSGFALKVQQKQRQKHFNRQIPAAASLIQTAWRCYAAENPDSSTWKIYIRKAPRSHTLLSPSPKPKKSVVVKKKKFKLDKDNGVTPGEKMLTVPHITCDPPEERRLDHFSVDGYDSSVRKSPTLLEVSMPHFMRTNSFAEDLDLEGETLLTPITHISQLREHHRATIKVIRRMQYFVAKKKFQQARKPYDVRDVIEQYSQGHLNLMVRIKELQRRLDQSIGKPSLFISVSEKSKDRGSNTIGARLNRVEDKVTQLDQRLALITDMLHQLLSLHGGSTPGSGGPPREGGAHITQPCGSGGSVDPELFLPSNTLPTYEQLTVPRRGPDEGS

Potassium voltage-gated channel subfamily KQT member 1 (Homo sapiens), sequence (P51787 whole entry, looked up): as above
Potassium voltage-gated channel subfamily KQT member 2 (Rattus norvegicus), sequence (O88943 whole entry, looked up): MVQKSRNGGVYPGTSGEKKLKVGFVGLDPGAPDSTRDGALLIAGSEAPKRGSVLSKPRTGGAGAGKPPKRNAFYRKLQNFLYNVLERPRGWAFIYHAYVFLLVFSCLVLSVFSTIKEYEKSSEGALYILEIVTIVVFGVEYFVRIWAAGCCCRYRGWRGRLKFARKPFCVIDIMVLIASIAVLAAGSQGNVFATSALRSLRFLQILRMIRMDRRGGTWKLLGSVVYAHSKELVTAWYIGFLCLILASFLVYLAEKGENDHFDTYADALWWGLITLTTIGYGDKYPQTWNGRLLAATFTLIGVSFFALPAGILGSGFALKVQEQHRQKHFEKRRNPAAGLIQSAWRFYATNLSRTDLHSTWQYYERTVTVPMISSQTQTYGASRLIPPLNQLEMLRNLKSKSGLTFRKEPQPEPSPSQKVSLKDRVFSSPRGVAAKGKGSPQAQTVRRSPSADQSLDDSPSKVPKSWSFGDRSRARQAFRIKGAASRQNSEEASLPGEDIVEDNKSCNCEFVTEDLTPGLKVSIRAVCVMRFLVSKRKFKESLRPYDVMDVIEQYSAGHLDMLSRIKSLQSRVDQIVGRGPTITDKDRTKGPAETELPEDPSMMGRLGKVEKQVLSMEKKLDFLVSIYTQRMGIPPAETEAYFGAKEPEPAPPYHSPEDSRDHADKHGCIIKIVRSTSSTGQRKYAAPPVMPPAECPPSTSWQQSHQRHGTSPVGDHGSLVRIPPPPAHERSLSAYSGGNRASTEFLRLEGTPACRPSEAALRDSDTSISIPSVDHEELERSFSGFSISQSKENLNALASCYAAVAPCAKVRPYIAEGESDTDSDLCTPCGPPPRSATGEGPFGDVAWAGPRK

Take `O=C(CC(c1ccccc1)c1ccccc1)Nc1ncn[nH]1`: the result in assay [1], in assay [2], in assay [3], in assay [4] and in assay [5] was inactive.
Turning to `CCOc1cc(CN2CCN(C(=O)CC(C)C)CC2)ccc1OC`, the result in assay [1], in assay [3], in assay [4] and in assay [5] was inactive. The potentiation in assay [2] was 23.5% (active).
With `CS(=O)(=O)c1ccc(C(=O)OCc2nnc(-c3ccccc3)o2)cc1[N+](=O)[O-]`, the outcome in assay [1], in assay [2], in assay [3], in assay [4] and in assay [5] was inactive.
On to `CCCc1cc(=O)[nH]c(SCC(=O)Nc2ccc(Br)cc2Br)n1`, for which the outcome in assay [1], in assay [2], in assay [3], in assay [4] and in assay [5] was inactive.
On to `CCCn1c(SCC(=O)Nc2ccccc2C(=O)OC)nc2c1c(=O)n(C)c(=O)n2C`, for which the result in assay [1], in assay [3], in assay [4] and in assay [5] was inactive. The potentiation in assay [2] was 120% (active).
Consider `COC(=O)C1=C(C)Nc2nc(-c3ccccc3)nn2C1c1ccc(C)o1` (stereo not drawn), for which the result in assay [1], in assay [3], in assay [4] and in assay [5] was inactive. The potentiation in assay [2] is 30% (active).
For the compound `COc1ccc(C(=O)NC(=S)NNC(=O)c2ccc(C)cc2)cc1`, the outcome in assay [1] and in assay [4] was inactive. The potentiation in assay [2] is 142% (active); in assay [3] it was 250% (active). For the same compound, the activation in assay [5] is 62.3% (active).
As for `CCOC(=O)c1cc2c(C)n(-c3ccc(C)cc3)c(C)c2ccc1=O`, the outcome in assay [1], in assay [3], in assay [4] and in assay [5] was inactive. The potentiation in assay [2] was 19.5% (active).
`S=c1nc[nH]c2c1sc1nc(N3CCOCC3)c3c(c12)CCCC3`: the result in assay [1], in assay [3], in assay [4] and in assay [5] was inactive. Further, the potentiation in assay [2] was 105% (active).
Consider `O=C(Nc1ccc(N2CCCC(O)C2)cc1)c1snc2c(=O)[nH]cnc12` (stereo not drawn), for which the result in assay [1], in assay [2], in assay [3], in assay [4] and in assay [5] was inactive.
For the compound `CCOC(=O)c1ccc(-n2c(CN3CCOCC3)nc3ccc([N+](=O)[O-])cc3c2=O)cc1`, the result in assay [1], in assay [2], in assay [3], in assay [4] and in assay [5] was inactive.
Take `CCOC(=O)c1c(C)cccc1OCC(N)=O`: the result in assay [1], in assay [2], in assay [3], in assay [4] and in assay [5] was inactive.
In the case of `CCCOc1ccc(C(=O)NNC(=S)NC(=O)c2cc(-c3ccccc3)nc3ccccc23)cc1`, the result in assay [1], in assay [3], in assay [4] and in assay [5] was inactive. The potentiation in assay [2] was 23.5% (active).
For the compound `O=C(NNc1ncc(C(F)(F)F)cc1Cl)c1ccc(Cl)c(Cl)c1`, the outcome in assay [1], in assay [2], in assay [4] and in assay [5] was inactive. Besides, in assay [3], the potentiation was 198% (active).
As to `Cc1ccc(C(=O)CC(=O)c2ccc(C)cc2O)cc1`, the outcome in assay [1], in assay [2], in assay [3], in assay [4] and in assay [5] was inactive.
On to `CNC(=O)CSc1nc2c(c(=O)n(C)c(=O)n2C)n1Cc1ccc(C)cc1`, for which the outcome in assay [1], in assay [2], in assay [3], in assay [4] and in assay [5] was inactive.
In the case of `O=C(NC(=S)Nc1ccc(Cl)cn1)c1cccs1`, the outcome in assay [1], in assay [2], in assay [3], in assay [4] and in assay [5] was inactive.
Take `CCSc1nnc(-c2ccncc2)n1Cc1ccccc1`: the result in assay [1], in assay [2], in assay [3], in assay [4] and in assay [5] was inactive.
Regarding `Cc1ccc(C2C(C#N)=C(N)OC3=C2C(=O)CC(C)(C)C3)s1` (stereo not drawn), the outcome in assay [1], in assay [2], in assay [3], in assay [4] and in assay [5] was inactive.
As to `CCOC(=O)COc1cc(-n2c(=S)[nH]c3cc(OC)c(OC)cc3c2=O)c(Cl)cc1Cl`, the outcome in assay [1], in assay [3], in assay [4] and in assay [5] was inactive. Moreover, the potentiation in assay [2] is 31.5% (active).
In the case of `Oc1c(/C=N/c2ccccn2)sc2ccccc12`, the outcome in assay [1], in assay [3], in assay [4] and in assay [5] was inactive. Also, the potentiation in assay [2] is 18% (active).
Take `COC(=O)c1cc(-c2cc(OC)ccc2OC)nc2c1c(=O)n(C)c(=O)n2Cc1ccccc1`: the result in assay [1], in assay [2] and in assay [4] was inactive.
On to `S=c1[nH]nc(-c2cccs2)n1/N=C/c1cn(-c2ccccc2)nc1-c1ccccc1`, for which the outcome in assay [1], in assay [3], in assay [4] and in assay [5] was inactive. The potentiation in assay [2] was 22% (active).
Regarding `CN(C)CCCNc1cc(-c2ccccc2)nc2cc(-c3cccc(F)c3)nn12`, the activation in assay [1] was 180% (active). In assay [2], the potentiation is 57% (active). In addition, the result in assay [4] was inactive.
Regarding `CCCn1c(SCC(=O)Nc2cccc(NC(C)=O)c2)nnc1C(C)C`, the result in assay [1], in assay [2] and in assay [4] was inactive.
For `O=C(NNc1c2ccccc2nc2ccccc12)c1ccccc1Cl`, the result in assay [1], in assay [2] and in assay [4] was inactive.
On to `O=C(NC(=S)Nc1ccc(Br)cn1)c1cccs1`, for which the result in assay [1], in assay [2] and in assay [4] was inactive.
Turning to `CSc1cccc(NC(=O)CN2C(=O)c3ccccc3S2(=O)=O)c1`, the outcome in assay [1], in assay [2] and in assay [4] was inactive.
As for `COc1cccc2c1C(=O)C=C(C)C2=O`, the result in assay [1], in assay [2] and in assay [4] was inactive.
As to `CC(=O)n1cc(N(C(=O)CCl)c2ccc(C)cc2)c2ccccc21`, the result in assay [1], in assay [2] and in assay [4] was inactive.
Turning to `O=C(CSc1nc(-c2ccccc2)cs1)N1CCc2ccccc21`, the outcome in assay [1], in assay [2] and in assay [4] was inactive.
As for `COc1cccc(NC(=O)CSCc2cc(=O)n3ccsc3n2)c1`, the outcome in assay [1], in assay [2] and in assay [4] was inactive.
For `COC(=O)C1CCN(C(=O)Nc2ccc(OC)cc2)CC1`, the activation in assay [1] is 144% (active). In addition, the potentiation in assay [2] was 33% (active). In addition, the result in assay [4] was inactive.
